System: HEK293T G6PC promoter luciferase with RORa, 20 h
Test: G6PC promoter luciferase repression by compounds – cell-based, luminescence, single concentration, counter-screen for RORA inverse agonist project, late-stage follow-up (AID 463144)
Settings: at 10 µM; hits give low values
Procedure, shortened: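 System: HEK293T cells expressing full-length RORa, SRC-2 coactivator, G6PC-promoter luciferase | Compound dosing: Single nominal dose of 10 µM per compound | Schedule: 20 h compound treatment | Measured by: Reporter luminescence | Read-out basis: Average fold change versus vehicle wells | Benchmarks: DMSO-only vehicle cells as reference | Repeats: n of 6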

## O=S(=O)(Nc1ccc(C(O)(C(F)(F)F)C(F)(F)F)cc1)c1cccs1
  fold change: 0.64

— PubChem BioAssay AID463144 (The Scripps Research Institute Molecular Screening Center, 2010)
